# “And” between values parts separate entries of the source, which are not always exact repeats. Equal values may be shown once. Read-outs that look alike come from different tables or passages of the source.
# Assays:
# [1] = cited from earlier work
# [2] = 684 nmol (320 μg) cecal infusion after bowel cleansing; cited from earlier work
# [3] = assay type: in vivo, human; conditions: caplet 855 nmol oral
# [4] = Apparent absorption across the colon calculated with one-compartment model; assay type: in vivo, human
# Summary of the method: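 Enteric-coated caplet with about 12.6% coating mass gain. The absorbed mass was estimated from plasma labeled 5-methyltetrahydrofolate concentration using a three-equation, one-compartment model of small-intestinal folate absorption. Volume of distribution was taken as 387 mL/kg body weight. t_lag, the time plasma enrichment stayed at baseline, was set at 1 h. Plasma was sampled hourly after pyloric passage until 2000, then at 24 and 48 h.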
# [5] = assay type: in vivo, human
# Summary of the method: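 Given after a ≥4-wk washout as an IV injection in 1.35 mL sterile saline (pH 7.0, 74 μg folate/mL). Blood was drawn from the opposite arm at 15 min, then every 30 min for 4 h. Plasma M+5/M+0 molar ratios were measured by LC-MS/MS. Amounts were converted to nmol/person from baseline microbiological plasma folate, blood volume and packed cell volume. Half-life came from a one-phase exponential fit to the descending plasma curve.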
# [6] = model parameter; cited from earlier work
# [7] = iv 214 nmol, individual subjects A-I
Detection of [13C5]5-formyltetrahydrofolate (parent) in plasma after caplet ([3]; any subject),"Apparent absorption across the colon of the 855-nmol dose ([4]; caplet, one-compartment model, mean, excludes 2 subjects without plasma response)","bioavailability ([4]; human, plasma, oral, 855 nmol)","5-formyltetrahydrofolate Cmax (labeled, plasma) ([5]; iv 214 nmol, mean ± SEM, n = 9)","Plasma enrichment with [13C5]5-formyltetrahydrofolate ([5]; plasma samples collected immediately after iv injection, mean ± SEM)",SMILES,Apparent absorption in the small intestine ([1]; 500-nmol orally administered test dose),"Rate of folate absorption across the small intestine ([1]; oral bolus 421–569 nmol, estimated from published data)",Rate of folate absorption after bolus infusion directly into the cecum [2],Cmax of [13C5]5-methyltetrahydrofolate in plasma ([3]; individual subjects A-F),"5-formyltetrahydrofolate Cmax (labeled, plasma) [5, 7]","5-methyltetrahydrofolate Cmax (labeled metabolite, plasma) [5, 7]",Apparent volume of distribution (V) [6]
did not detect,46% and 46.2 ± 16.5%,34.7 ± 14.3%,13.5 ± 1.6 nmol,11.6 ± 1.5%,"Nc1nc2c(c(=O)[nH]1)N(C=O)C(CNc1ccc(C(=O)N[C@@H](CCC(=O)O)C(=O)O)cc1)CN2 (stereo partly drawn) [[^13C5]5-formyltetrahydrofolate, [glutamyl-^13C5]-[6S]-5-formyltetrahydrofolic acid]",38 ± 6% and 38%,~ 34 nmol/h,0.6 ± 0.02 nmol/h,0.5 nmol and 2.0 nmol and 3.7 nmol and 4.0 nmol and 1.6 nmol,20.0 nmol and 10.2 nmol and 20.3 nmol and 7.1 nmol and 15.9 nmol and 14.1 nmol and 7.5 nmol and 10.9 nmol and 15.2 nmol,6.8 nmol and 6.6 nmol and 10.2 nmol and 3.1 nmol and 7.8 nmol and 10.0 nmol and 5.0 nmol and 6.0 nmol and 5.8 nmol,
,,,,,Nc1nc2ncc(CNc3ccc(C(=O)N[C@@H](CCC(=O)O)C(=O)O)cc3)nc2c(=O)[nH]1 [folate],,,,,,,387 mL/kg body weight

# Source: article PMC4823011 (The American journal of clinical nutrition, 2014)
